DTT redox prof – compounds producing H2O2 with reducing agent – biochemical, NIH compound library profiling, artefact control for MLSCN library redox annotation, primary screen; DTT-dependent redox cycling H2O2, phenol red/HRP absorbance; 100% = 100 µM peroxide control, 0% = buffer; activation, % at 10 µM; 0.03% of 200,000 active; AID 878, 2007;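 active means activation of at least 50% relative to the plate's high and low controls in the primary single-dose screen; inactive means activation below 50%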;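 further: compound incubated with DTT at 0.8 mM final as the reducing agent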
KCC2 mod – KCC2 cotransporter modulators, thallium flux, primary screen, cell-based, HEK293 KCC2, FluoZin-2 fluorescence, MLSMR; Solute carrier family 12 member 5 (Homo sapiens), Q9H2X9; KCC2 cells, thallium flux FluoZin-2 fluorescence; B-score of Tl+ flux slope (higher = more flux/activation; lower = inhibition) at 10 µM; 2.2% of 190,000 active;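 active means thallium flux slope and its plate-corrected score both differing from the plate sample mean at a set confidence after two filtering rounds, in either direction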;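 further: slope of fluorescence scaled to starting intensity during 10 to 20 s after thallium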
Target sequence (Q9H2X9 whole entry, looked up): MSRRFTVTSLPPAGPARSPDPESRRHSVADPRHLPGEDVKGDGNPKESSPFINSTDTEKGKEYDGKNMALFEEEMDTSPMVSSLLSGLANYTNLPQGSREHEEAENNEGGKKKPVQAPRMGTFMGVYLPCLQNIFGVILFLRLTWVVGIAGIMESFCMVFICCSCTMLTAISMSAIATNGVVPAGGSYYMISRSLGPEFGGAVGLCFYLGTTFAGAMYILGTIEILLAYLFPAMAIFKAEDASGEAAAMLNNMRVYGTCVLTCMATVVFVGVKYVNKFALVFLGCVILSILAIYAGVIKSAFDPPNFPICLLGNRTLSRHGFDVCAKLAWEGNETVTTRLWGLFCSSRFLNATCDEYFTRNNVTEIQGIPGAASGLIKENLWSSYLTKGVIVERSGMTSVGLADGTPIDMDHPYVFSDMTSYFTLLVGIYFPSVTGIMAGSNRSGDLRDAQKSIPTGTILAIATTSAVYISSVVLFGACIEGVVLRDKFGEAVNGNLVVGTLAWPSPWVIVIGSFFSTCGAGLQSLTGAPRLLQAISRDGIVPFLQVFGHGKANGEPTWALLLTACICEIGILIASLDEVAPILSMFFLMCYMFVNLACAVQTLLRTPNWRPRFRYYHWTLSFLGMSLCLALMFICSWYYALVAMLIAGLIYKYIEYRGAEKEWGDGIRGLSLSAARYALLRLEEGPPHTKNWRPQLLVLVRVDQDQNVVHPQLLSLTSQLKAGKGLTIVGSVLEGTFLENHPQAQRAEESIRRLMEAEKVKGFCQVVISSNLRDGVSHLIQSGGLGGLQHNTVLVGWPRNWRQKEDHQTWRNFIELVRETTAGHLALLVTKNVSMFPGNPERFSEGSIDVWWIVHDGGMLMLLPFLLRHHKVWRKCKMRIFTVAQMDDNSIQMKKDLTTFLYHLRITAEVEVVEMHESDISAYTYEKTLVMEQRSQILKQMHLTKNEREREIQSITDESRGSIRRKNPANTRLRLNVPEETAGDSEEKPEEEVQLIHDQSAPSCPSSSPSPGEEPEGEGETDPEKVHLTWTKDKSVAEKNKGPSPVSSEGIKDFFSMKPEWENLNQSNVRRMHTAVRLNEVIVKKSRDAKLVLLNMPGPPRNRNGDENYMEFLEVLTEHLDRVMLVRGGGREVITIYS
Autophagy HCS – autophagy modulators in MEF cells, primary screen, imaging, high-content, MEF GFP-LC3; MEF GFP-LC3 puncta imaging; test concentration mostly 10 µM; calls only at 10 µM (by protocol); 0.98% of 190,000 active; AID 463193, 2010;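 active means percentage of spot-positive cells more than 3 SD above its plate mean, without a fluorescence outlier flag or 80% toxicity; inconclusive means no clear call, values can overlap the other calls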;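 further: spot-positive cell cutoff set from DMSO-treated cells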
ROMK mod – ROMK potassium channel modulators, primary screen, cell-based, thallium flux, MLSMR library; ATP-sensitive inward rectifier potassium channel 1 (Homo sapiens), P48048; Tet-inducible ROMK, thallium flux fluorescence; actives lie on both sides; B-score at 10 µM; 2% of 130,000 active;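 active means signal ratio slope over the read window, or its plate-corrected B-score, at least 3 SD from the plate mean, either direction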;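 further: B-score of the F/F0 ratio slope over 7 to 12 s after thallium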
Dynein cargo inh – inhibitors of GR-EGFP nuclear translocation, primary screen, dynein cargo transport inhibitor project, imaging, high-content, 3617.4 mouse cells; z-score, hits read low; 0.47% of 220,000 active; test concentration mostly 20 µM; stimulated with dexamethasone, 1 µM; active compounds read low;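 active means plate z-score of nuclear minus cytoplasmic receptor signal below a set negative limit, without overly bright fluorescence or cell loss, cut at about -3.5 in these data, passing the limit was not always enough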;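 further: z-score of nuclear minus cytoplasmic ring GR-EGFP intensity difference per well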
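Buffer or medium: tetracycline-free induction medium containing charcoal-stripped FBS / Reagent: dexamethasone agonist, 1.0 µM final, for 30 min / Technique: automated 10x imaging of fixed Hoechst-stained cells / Times: induction 48 h, compound 1 h, agonist 30 min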
KCC2 secondary – KCC2 modulators in sodium-free buffer, confirmation, cell-based, HEK293 KCC2, thallium flux, secondary assay | normalised thallium flux (F/F0 slope) at 10 µM | 15% of 3,700 active | shares compounds with KCC2 mod | FluoZin2 fluorescence; active compounds read high;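 active means thallium flux slope above the same plate's solvent-only control mean plus 3 SD; inconclusive means the two replicate wells disagree; inactive means no significant difference from solvent-only control wells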
KCC2 bumet counter – thallium flux persisting under bumetanide in KCC2 cells, confirmation, counter-screen for KCC2 modulator project, cell-based, HEK293 KCC2, FluoZin2, secondary assay 3; shares compounds with KCC2 mod; HEK293-KCC2 + bumetanide/ouabain; active compounds read high; normalized thallium flux at 10 µM; 49% of 3,700 active;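 active means thallium entry rate above the same plate's blocked-transporter control wells by more than 3 SD; inconclusive means the two repeat wells disagree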;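 further: raw slope of fluorescence over initial fluorescence between 10 and 20 s after thallium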
KCC2 secondary2 – KCC2 modulators without ouabain present, confirmation, cell-based, HEK293 KCC2, thallium flux, FluoZin2, secondary assay 2; normalized thallium flux at 10 µM; thallium flux FluoZin2 fluorescence; actives lie on both sides; F/F0 rise rate, 10–20 s post-thallium; shares compounds with KCC2 mod; 23% of 3,700 active;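 active means thallium flux slope more than 3 SD above or below the plate's solvent-only control mean, mostly below; inconclusive means the two repeat wells disagreed; inactive means no significant shift from solvent-only controls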;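 further: raw slope with 0.1% DMSO as baseline and bumetanide as block control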
HEK293 Tl flux – thallium flux modulation in parental HEK cells, confirmation, counter-screen for KCC2 modulator project, cell-based, counterscreen 1; shares compounds with KCC2 mod; HEK293 parental cells, thallium flux FluoZin2, ouabain; baseline-ratio fluorescence slope, 10–20 s after thallium; thallium flux rate (normalised fluorescence) at 10 µM; 46% of 3,700 active; AID 1716, 2009;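 active means thallium flux rate significantly above the same plate's solvent-only control wells, beyond their mean plus 3 SD; inconclusive means the two replicate wells gave conflicting results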
KCC2 retest ouab – KCC2 inhibitors and activators, ouabain retest, confirmation, HEK-KCC2 cells | AID 1717, 2009 | HEK293-KCC2, thallium flux FluoZin2 fluorescence; bidirectional: low = inhibitor, high = activator | shares compounds with KCC2 mod | raw Tl+ flux slope (below DMSO = inhibition, above = activation) at 10 µM | 48% of 3,700 active;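 active means thallium flux slope beyond 3 SD from same-plate DMSO control mean in most replicates, usually higher, sometimes lower; inconclusive means repeat tests gave conflicting results; inactive means no significant difference from controls in most replicates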;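 further: slope of initial-normalized fluorescence between seconds 10 and 20 after thallium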
HEK293 Tl flux2 – native HEK Tl+ uptake effects, second counter-screen – HEK cells, counterscreen 2, counter-screen for KCC2 modulator project, confirmation | shares compounds with KCC2 mod | HEK293 parental, thallium flux FluoZin-2 fluorescence slope | thallium flux slope at 10 µM | 33% of 3,700 active | AID 1718, 2009;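 active means thallium flux slope above the same plate's solvent-control mean plus 3 SD in both duplicate wells; inconclusive means duplicate wells that disagreed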;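 further: run without ouabain in cells lacking the KCC2 cotransporter; slope of fluorescence scaled to its starting value between 10 and 20 s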
The depositor's hits bear a star; i = inactive; ? = inconclusive; . = no result given; + = active, no number. A selection: hits, their analogues and other compounds. The true share with any hit is near 4.1%.

SMILES	DTT redox prof	KCC2 mod	Autophagy HCS	ROMK mod	Dynein cargo inh	KCC2 secondary	KCC2 bumet counter	KCC2 secondary2	HEK293 Tl flux	KCC2 retest ouab	HEK293 Tl flux2
COc1ccc(OC)c(S(=O)(=O)Nc2cnc3ccccc3c2)c1	2	-5.6*	i	.	0.19	0.0068	0.0048	0.031	0.0081	0.019	0.011
O=C(COC(=O)CNC(=O)C1CCCCC1)Nc1ccc(Cl)cc1F	-2	-0.48	i	-1	-1.5	.	.	.	.	.	.
CCOC(=O)c1cnn(-c2nc(OC)cc(OC)n2)c1C(F)(F)F	0	-11*	i	.	-0.96	0.0069	0.0043	0.03	0.0073	0.019	0.01
CCCCNC(=O)c1onc(CSc2cccc3ccccc23)c1C(=O)O	17	-4.8*	i	.	-1.2	0.0073	0.006	0.029	?	0.018*	0.0094
COc1ccc(CC(=O)OCC(=O)Nc2ccc(N3CCOCC3)cc2)cc1	.	0.62	.	.	0.54	.	.	.	.	.	.
C/C(=N\NC(=S)Nc1cccc(C)c1)c1cc2ccccc2o1	0	26*	i	-0.036	1.8	0.0064	0.077*	0.051*	0.038*	0.058*	0.041*
CC(=O)c1c(C)nn(CC(O)COc2ccc3ccccc3c2)c1C (stereo unspecified)	0	-0.95	i	.	-1.1	.	.	.	.	.	.
N#Cc1c(Cl)nc(SCc2ccccc2)nc1-c1ccccc1	3	-4.9*	i	.	-0.14	0.0055	0.0039	0.024*	0.0055*	0.014*	0.0083*
COc1ccc(/C=N/NC(=S)SC)cc1OC	0	38*	i	1.7	0.9	?	0.076*	0.063*	0.053*	0.073*	0.055*
COC(=O)c1ccc(CNC(=O)COC(=O)COc2ccc(OC)cc2)cc1	0	-0.1	i	0.51	-0.74	.	.	.	.	.	.
Cc1cc([N+](=O)[O-])cc(/C=N/n2c(C)nc3ccccc3c2=O)c1O	.	-3.3*	.	1.2	0.32	0.0072	?	0.029	0.0078	?	0.011
COc1ccc(C(=O)N2CCCC(c3ccccc3)C2)cc1 (stereo unspecified)	-1	-4.8*	i	-1	1.3	0.0053	0.0073*	0.025*	0.0072	?	0.011
Cc1cc(N2C(=O)C3C4CC(C(Br)C4Br)C3C2=O)no1 (stereo unspecified)	0	.	i	0.52	-0.77	.	.	.	.	.	.
CS(=O)(=O)Nc1ccc(C(=O)N2CCN(c3ccccc3)CC2)cc1	3	0.22	i	.	0.53	0.0077	0.0043	0.027	0.0078	0.018	0.0098
COc1ccccc1-n1cccc1C=O	0	-0.17	i	1.1	-0.7	.	.	.	.	.	.
O=C(O)CCc1ccc(-c2ccc(F)cc2)n1CCC(=O)O	1	3.2*	i	1.1	0.13	0.01	?	0.034	0.008	0.023	0.011
O=C1NC[C@@H](Cc2cccc3ccccc23)N(CC2CCCCC2)C1=O	.	-3*	.	.	-0.076	0.0054	0.0047	0.024*	0.007	0.016	0.0093
COC(=O)c1sc(NC(=O)c2ccc(Cn3cc(Cl)cn3)o2)c(C#N)c1C	0	.	i	-0.11	0.7	0.008	0.007	0.029	0.0064	0.042*	0.01
O=C(CCS(=O)(=O)c1cccc2nsnc12)N1CC(=O)N(CCc2ccccc2)C(=O)C1	0	-1.6	i	0.01	-0.069	.	.	.	.	.	.
NC(=O)COc1ccccc1/C=C1/SC(=O)N(CC(=O)N2CCc3ccccc3C2)C1=O	-5	-3.4*	i	-2	-0.55	0.0058	0.0049	0.023*	0.007	0.016*	0.0091
COc1cc(NC(=S)NC(=O)c2ccccc2F)ccc1NC(=O)c1ccco1	0	1.2	i	.	1.2	.	.	.	.	.	.
O=C(NC1=NCCS1)C12CC3CC(C1)CC(C(=O)NC1=NCCS1)(C3)C2	1	1.8	i	0.21	-0.7	.	.	.	.	.	.
CC(C)Oc1ccccc1OCCCOc1cccc2cccnc12	0	-3.8*	i	-0.1	0.083	0.0071	0.0049	?	0.0064	0.017*	0.01
Cc1ccc(S(=O)(=O)CCSc2ccc(C(F)(F)F)cn2)cc1	.	.	.	.	0.049	.	.	.	.	.	.
CCCOc1ccc(C(=O)NCCO)cc1	0	5.9*	i	0.59	0.12	0.0095	0.0057	0.033	0.0078	0.023	0.0099
Cn1c(Cc2nc(-c3cnccn3)no2)nnc1SCC(=O)Nc1ccccc1	.	0.4	.	.	0.17	.	.	.	.	.	.
Cc1ccc(OCCCn2c(=O)sc3ccccc32)cc1	2	5.8*	i	.	0.076	0.01	0.0059	0.034	0.0078	0.021	?
COc1cc(NC(=S)NC(=O)c2cccs2)ccc1NC(=O)C(C)C	0	5.1*	i	0.069	0.29	0.0099	0.024*	0.03	0.01*	?	0.011*
Cc1c(N2C(=O)/C(=C/c3ccccc3)SC2=S)c(=O)n(-c2ccccc2)n1C	2	-7.6*	i	.	0.52	0.0069	?	0.027*	0.008	0.014*	?

Bioassay records as filed in PubChem BioAssay.
